Test results from BindingDB's records for doi:10.1021/jm701107h (The Ohio State University, 2008).

Target: T1, Aromatase (Homo sapiens, UniProt P11511)
T1 sequence (P11511 whole entry): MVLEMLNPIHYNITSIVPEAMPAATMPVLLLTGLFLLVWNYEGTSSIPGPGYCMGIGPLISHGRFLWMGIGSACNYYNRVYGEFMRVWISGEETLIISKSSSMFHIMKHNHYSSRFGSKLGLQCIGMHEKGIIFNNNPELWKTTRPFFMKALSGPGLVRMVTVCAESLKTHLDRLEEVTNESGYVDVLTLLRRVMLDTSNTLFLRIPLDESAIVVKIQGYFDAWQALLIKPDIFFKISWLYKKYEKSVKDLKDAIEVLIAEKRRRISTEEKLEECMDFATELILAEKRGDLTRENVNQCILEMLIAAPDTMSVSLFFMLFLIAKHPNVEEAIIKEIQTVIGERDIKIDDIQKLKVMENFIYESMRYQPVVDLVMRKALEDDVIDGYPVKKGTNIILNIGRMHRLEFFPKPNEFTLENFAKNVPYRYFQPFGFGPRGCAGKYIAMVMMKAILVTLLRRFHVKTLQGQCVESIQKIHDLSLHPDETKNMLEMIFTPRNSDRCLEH
Test: Inhibition of aromatase in human SKBR3 cells by tritiated water release assay
Method in brief: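 Subconfluent SK-BR-3 cells were switched to defined DMEM/F12 (human albumin, transferrin, insulin) and treated 24 h at five concentrations in triplicate (0.1% DMSO vehicle). They were then incubated 3 h with 100 nM [1β-3H]-androstenedione. TCA-precipitated medium was chloroform-extracted and charcoal-treated, and 3H2O counted as pmol/h/10^6 cells, normalized by DNA assay. IC50 was taken from sigmoidal dose–response fits.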

| IC50 [µM] | SMILES |
| --- | --- |
| > 25 | COc1cc([N+](=O)[O-])ccc1N(C)S(C)(=O)=O [N-methyl-N-(2-methoxy-4-nitrophenyl)methanesulfonamide] |
| > 25 | COc1cc([N+](=O)[O-])ccc1NS(C)(=O)=O [N-(2-methoxy-4-nitrophenyl)methanesulfonamide] |
